We go through five compounds from ChEMBL document CHEMBL1777739, “Design, synthesis, and biological activity of novel Magmas inhibitors” (Bioorg Med Chem Lett, 2011).

Calls of active or inactive are those of the source. The calls are words filed in the database; no cut-off is given here.

The subject of data set [1] is Saccharomyces cerevisiae. Kind of data set: Inhibition of TIM16-mediated Saccharomyces cerevisiae J47D proliferation in log phase at 1 mM measured for every 30 mins. A digest of the protocol: (§1)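 Log-phase S. cerevisiae J47D plated at 1.5 × 10⁴ cells/well in YEPD. Compounds in DMSO added across 0–1 mM, triplicate wells, 1% final DMSO. Cultured at 30 °C with OD600 read every 30 min. n = 3; each experiment done at least twice independently.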

Data set [2] has as its system Saccharomyces cerevisiae. Kind of data set: Inhibition of TIM16-mediated Saccharomyces cerevisiae J47D proliferation in log phase at 100 uM measured for every 30 mins. A digest of the protocol:
as §1

The subject of data set [3] is Saccharomyces cerevisiae. Kind of data set: Inhibition of TIM16-mediated Saccharomyces cerevisiae J47D proliferation in log phase at 10 uM measured for every 30 mins. In a few lines:
as §1

Data set [4] has as its system Saccharomyces cerevisiae. Put plainly: Inhibition of TIM16-mediated Saccharomyces cerevisiae J47D proliferation in log phase at 1 uM measured for every 30 mins. A digest of the protocol:
as §1

Data set [5] in a line: Solubility of the compound at 1 mM. The format is physicochemical. Particulars: 1000 µM.
Data set [6] concerns T1, Saccharomyces cerevisiae [A104S].
T1 sequence (whole entry): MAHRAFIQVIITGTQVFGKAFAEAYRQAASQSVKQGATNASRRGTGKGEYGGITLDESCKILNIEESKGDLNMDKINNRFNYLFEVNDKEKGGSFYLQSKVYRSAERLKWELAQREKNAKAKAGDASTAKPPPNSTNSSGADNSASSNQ
Put plainly: Inhibition of Saccharomyces cerevisiae TIM16 A104S mutant-mediated proliferation up to 60 mins. A digest of the protocol: (§2)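 Yeast whose wild-type TIM16 plasmid was lost on FOA selection, carrying plasmid-borne Tim16 N84T or A104S mutants, cultured in YEPD at 30 °C. Compound added at graded concentrations in DMSO (1% final), triplicate wells. OD600 read every 30 min; compared with the wild-type plasmid strain.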

For data set [7], the system named is Saccharomyces cerevisiae. Put plainly: Inhibition of Saccharomyces cerevisiae TIM16 N84T mutant-mediated proliferation up to 60 mins. In a few lines:
as §2

The nature of data set [8]: Binding affinity to Saccharomyces cerevisiae Magmas by fluorometric titration. In a few lines:
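Intrinsic Trp/Tyr fluorescence of yeast Magmas (3 µM, unit as printed) in 50 mM Bis–Tris pH 7.1, 25 °C. Excitation 295 nm, emission read at 365 nm. Ligand titrated from 0 to […] using freshly made stock. Dilution kept ≤10% and corrected for. Kd obtained by fitting intensity versus total ligand concentration to a single-site binding equation.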

For `Brc1ccc2c(c1)C=CC(c1ccccc1)O2` (stereo not drawn), the inhibition result in the data set on Saccharomyces cerevisiae [1], in the data set on Saccharomyces cerevisiae [2] and in the data set with Saccharomyces cerevisiae [3] was “Active” throughout. In addition, in the data set with Saccharomyces cerevisiae [4], the inhibition result is “inactive”.

For the compound `CCCCCCCCC1C=Cc2cc([N+](=O)[O-])ccc2O1` (stereo not drawn), the inhibition result in the data set with Saccharomyces cerevisiae [2] is “Active”. Also, the inhibition entry with Saccharomyces cerevisiae [3] and with Saccharomyces cerevisiae [4] was “inactive” in each case. Also, in data set [5], the solubility result was “Insoluble”.

On to `O=[N+]([O-])c1ccc2c(c1)C=CC(c1ccccc1)O2` (stereo not drawn), for which the inhibition entry in the data set on Saccharomyces cerevisiae [1], in the data set with Saccharomyces cerevisiae [2], in the data set on Saccharomyces cerevisiae [3] and in the data set with Saccharomyces cerevisiae [4] was “inactive” in each case.

`CCC1=C(C)/C(=C/c2ccc(C(=O)NC(=N)N)cc2)CCC1(C)C`: the inhibition result (in data set [6]; in the data set with Saccharomyces cerevisiae [1]; in the data set with Saccharomyces cerevisiae [2]; in the data set with Saccharomyces cerevisiae [3]) was “Active” each time. Further, the inhibition result in the data set with Saccharomyces cerevisiae [7] and with Saccharomyces cerevisiae [4] was “inactive” each time. Also, the Kd – broadly, the concentration at which binding is half-saturated – in data set [8] is 33.5 µM.

Take `Clc1ccc2c(c1)C=CC(c1ccccc1)O2` (stereo not drawn): the inhibition result in the data set with Saccharomyces cerevisiae [2] was “Active”. The inhibition result with Saccharomyces cerevisiae [3] and in the data set with Saccharomyces cerevisiae [4] was “inactive” throughout. Also, in data set [5], the solubility entry is listed as “Insoluble”.
